Screening results: PubChem, several laboratories
Rows were chosen to be rich in hits. Some 3.8% of all compounds tested hit in one or more screens of this group.
Exocytosis inh: lytic granule exocytosis inhibition. TALL-104 LAMP-1 surface exposure, flow cytometry; cells stimulated with thapsigargin and PMA. inhibition, % at 10 µM. 360,000 tested, 0.66% active. AID 651702;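 active means inhibition above about 55%, limit read from the data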
T cell HTS: T cell immune modulators affecting CD8 T cell-vesicle binding. 2C CD8+ T cell-vesicle binding, flow cytometry; hits give low values. response (vesicle binding), % at 7 µM. 330,000 tested, 0.068% active;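 active means response, share of CD8 T cells binding vesicles, and their 90th percentile fluorescence all below set limits, cut at about 80% in these data, passing the limit was not always enough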;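 further: values below 100% mean blocked vesicle binding to the CD8+ T cells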
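Read-out – percent CD8+ FL2 mean versus row control · System – murine 2C transgenic CD8+ T lymphocytes · Times – 1.5 h cell–vesicle binding at 37 °C, then 20 min icy labelling · Control set – naked vesicles low, QL9 vesicles with vehicle high · Detection – cytometric PE anti-B7-1 and Alexa647 anti-CD8 signals after 1% paraformaldehyde fixation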
rCAG RNA binder: r(CAG) repeat RNA binding. 370,000 tested, 1.3% active. TO-PRO-1 dye displacement fluorescence. inhibition, % at 3 µM;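 active means inhibition above the plate cutoff, the mean of all test compounds on that plate plus 3 SD, cut at about 35% in these data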;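 further: 0% = DMSO alone and 100% = 100 µM mitoxantrone as full dye displacement; higher means more dye released from RNA so lower well fluorescence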
MPTP inh: inhibitors of mitochondrial permeability transition pore | isolated mouse mitochondria, Ca2+ swelling absorbance, 30 min | inhibition, % at 10 µM | 360,000 tested, 1.4% active | AID 602449;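 active means inhibition of 50% or more, scaled per plate between neutral and stimulator controls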;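 further: 0% = DMSO wells given calcium and 100% = 1 mM EGTA wells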
B2AR ag: human beta-2 adrenergic receptor agonism by FAP; Am2.2-beta2AR cells, FAP receptor internalization, flow cytometry; 340,000 tested, 0.43% active; P07550; response, % (concentration not given with the values);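 active means response above a set limit, near 3 SD of response in nonfluorescent compounds, cut at about 42% in these data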
Target sequence (P07550 whole entry, looked up): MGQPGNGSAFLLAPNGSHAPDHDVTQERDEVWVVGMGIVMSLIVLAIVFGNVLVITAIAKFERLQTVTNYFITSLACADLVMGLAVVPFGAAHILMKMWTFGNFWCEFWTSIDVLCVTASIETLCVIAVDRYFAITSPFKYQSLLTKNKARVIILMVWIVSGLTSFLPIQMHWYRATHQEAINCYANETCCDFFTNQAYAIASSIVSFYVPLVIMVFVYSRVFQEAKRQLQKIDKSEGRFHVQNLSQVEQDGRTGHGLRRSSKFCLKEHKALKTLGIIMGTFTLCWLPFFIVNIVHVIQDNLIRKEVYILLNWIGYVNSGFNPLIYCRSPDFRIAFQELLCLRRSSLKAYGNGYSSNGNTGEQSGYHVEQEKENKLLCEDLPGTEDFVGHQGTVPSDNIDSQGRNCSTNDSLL
V-ATPase pHluor: regulators of yeast V-ATPase proton transport; AID 504577; 350,000 tested, 0.37% active; S. cerevisiae, pHLuorin cytosolic pH fluorescence; response, % at 10 µM; in the data active means response mostly above about 7.3%, no sharp cut-off; inactive means mostly below about 5.4%; further: actives read high
MPTP counter: Rhodamine 123 counter-screen of mitochondrial pore hits; shares compounds with MPTP inh; isolated mitochondria, membrane potential, Rhodamine 123 fluorescence; inhibition, % at 10 µM; 5,000 tested, 78% active; AID 624504; in the data active means inhibition above about 22%;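 further: 0% = DMSO vehicle and 100% = positive control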
rCAG binder conf: r(CAG) RNA repeat binding, confirmation; 4,300 tested, 70% active; shares compounds with rCAG RNA binder; inhibition, % at 3 µM; TO-PRO-1 dye displacement fluorescence;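 active means inhibition above a per-plate cutoff, the mean inhibition of sample wells plus 3 SD, cut at about 35% in these data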;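 further: loss of TO-PRO-1 fluorescence as compound displaces dye from 1x1 AA loop RNA; 0% = DMSO only wells and 100% = 100 µM mitoxantrone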
dCAG dye counter: disrupts DNA CAG TO-PRO-1 complex, flagging rCAG hits; shares compounds with rCAG RNA binder; d(CAG) DNA oligo TO-PRO-1 dye displacement, fluorescence; inhibition, % at 3 µM; 4,300 tested, 94% active; AID 652068;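 active means inhibition above its plate's cutoff, the mean test-well inhibition plus 3 SD, cut at about 4.8% in these data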;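 further: 0% = DNA dye mix with DMSO and 100% = 100 µM mitoxantrone; hits displace the dye from DNA and so lower well fluorescence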
Starred values were filed as active, the others as inactive.

Results for Cc1ccc(S(=O)(=O)Nc2ccc3cc([N+](=O)[O-])ccc3c2[N+](=O)[O-])cc1 ?
Exocytosis inh: -12; rCAG RNA binder: 83*; MPTP inh: 88*; B2AR ag: 10; V-ATPase pHluor: 0; MPTP counter: 79*; rCAG binder conf: 82*; dCAG dye counter: 47*

What do the screens show for `COc1ccc2ccccc2c1C=NNC(=O)c1cc(-c2ccc(C)c(C)c2)n[nH]1`?
rCAG RNA binder: 20

How did CN1C(=O)/C(=C/c2ccccc2OCc2ccc(F)cc2)N(C)C1=S do in these assays?
Exocytosis inh: 6; T cell HTS: inactive; rCAG RNA binder: 2; MPTP inh: 1; B2AR ag: -1; V-ATPase pHluor: -2

Results for Cc1nn(-c2ccccc2)c(Cl)c1/C=C1\SC(=S)NC1=O ?
Exocytosis inh: 1; T cell HTS: 696; rCAG RNA binder: 65*; MPTP inh: 54*; B2AR ag: 9; V-ATPase pHluor: 7; MPTP counter: 66*; rCAG binder conf: 64*; dCAG dye counter: 18*

How did COc1ccccc1CC(=O)NC1CCCc2ccccc21 (configuration not stated) do in these assays?
Exocytosis inh: 0; T cell HTS: 180; rCAG RNA binder: 2; MPTP inh: 2; B2AR ag: 2; V-ATPase pHluor: 1

Results for O=[N+]([O-])c1cc(S(=O)(=O)Nc2cccc(C(F)(F)F)c2)ccc1-n1nnc2ccccc21 ?
Exocytosis inh: -2; T cell HTS: 392; rCAG RNA binder: 78*; MPTP inh: 92*; B2AR ag: -1; V-ATPase pHluor: 1; MPTP counter: 84*; rCAG binder conf: 69*; dCAG dye counter: 33*

What do the screens show for `O=C1/C(=C\c2cc([N+](=O)[O-])ccc2O)SC(=S)N1Cc1ccc(Cl)cc1`?
Exocytosis inh: -7; T cell HTS: 714; rCAG RNA binder: 54*; MPTP inh: 52*; B2AR ag: -407; V-ATPase pHluor: 1; MPTP counter: 7; rCAG binder conf: 87*; dCAG dye counter: 74*

What do the screens show for `Cc1ccc(-c2csc(N3CCC(C(N)=O)CC3)n2)cc1`?
Exocytosis inh: 11; T cell HTS: 459; rCAG RNA binder: 1; MPTP inh: 0; B2AR ag: 1; V-ATPase pHluor: -1

What do the screens show for `COc1ccc(C=C2NC(=S)NC2=O)cc1`?
Exocytosis inh: -3; rCAG RNA binder: 1; MPTP inh: 0; B2AR ag: 6; V-ATPase pHluor: 2

How did COc1cccc(NC(=O)Nc2nc(SC(C)(C)C)ns2)c1 do in these assays?
Exocytosis inh: 0; T cell HTS: 471; rCAG RNA binder: 74*; MPTP inh: 93*; B2AR ag: 26; V-ATPase pHluor: 0; MPTP counter: 77*; rCAG binder conf: 41*; dCAG dye counter: 32*

Results for N#CC1=C(N)SC(N)=C(C#N)C1c1cccc(Oc2ccccc2)c1 ?
Exocytosis inh: 1; T cell HTS: 355; rCAG RNA binder: 60*; MPTP inh: 89*; B2AR ag: 19; V-ATPase pHluor: -2; MPTP counter: 70*; rCAG binder conf: 34; dCAG dye counter: 11*

How did Cc1nn(CCC(=O)NNC(=O)NCc2ccccc2)c(C)c1[N+](=O)[O-] do in these assays?
rCAG RNA binder: 0

What do the screens show for `CN(Cc1ccc(F)cc1)S(=O)(=O)c1nnc(NC(=O)c2ccccc2)s1`?
Exocytosis inh: 7; T cell HTS: 224; rCAG RNA binder: 42*; MPTP inh: 51*; B2AR ag: -6; V-ATPase pHluor: 0; MPTP counter: 86*; rCAG binder conf: 43*; dCAG dye counter: 11*

How did C/C(=N\NC(=O)c1ccc(-c2ccccc2)cc1)C1C(=O)c2ccccc2C1=O do in these assays?
Exocytosis inh: 8; T cell HTS: 318; rCAG RNA binder: 47*; MPTP inh: 76*; B2AR ag: 9; V-ATPase pHluor: 0; MPTP counter: 43*; rCAG binder conf: 83*; dCAG dye counter: 50*

What do the screens show for `CCCN1CCCCC(NC(=O)c2ccc(F)c(F)c2)C1=O` (configuration not stated)?
rCAG RNA binder: 1

What do the screens show for `Cc1onc(-c2ccccc2Cl)c1C(=O)Nc1ccccc1`?
Exocytosis inh: -1; T cell HTS: 311; rCAG RNA binder: -2; MPTP inh: -1; B2AR ag: 0; V-ATPase pHluor: -1

Results for O=[N+]([O-])c1cccc(N/N=C/c2cc([N+](=O)[O-])ccc2O)c1 ?
Exocytosis inh: 2; T cell HTS: 324; rCAG RNA binder: 36*; MPTP inh: 64*; B2AR ag: 12; V-ATPase pHluor: 1; MPTP counter: 61*; rCAG binder conf: 27; dCAG dye counter: 10*

What do the screens show for `COc1cccc(NC(=O)Nc2nc(SC)ns2)c1`?
Exocytosis inh: 29; T cell HTS: 113; rCAG RNA binder: 44*; MPTP inh: 69*; B2AR ag: -89; V-ATPase pHluor: 0; MPTP counter: 81*; rCAG binder conf: 9; dCAG dye counter: 9.4*

What do the screens show for `CS(=O)(=O)c1ccc2nc(NC(=O)Nc3ccc(Cl)cc3)sc2c1`?
Exocytosis inh: 0; T cell HTS: 96; rCAG RNA binder: 60*; MPTP inh: 95*; B2AR ag: 7; V-ATPase pHluor: 9; MPTP counter: 78*; rCAG binder conf: 54*; dCAG dye counter: 34*

What do the screens show for `CSc1ncc(Cl)c(C(=O)C(C#N)c2nc3c(C)cc(C)cc3c(=O)[nH]2)n1` (configuration not stated)?
Exocytosis inh: 32; T cell HTS: 203; rCAG RNA binder: 62*; MPTP inh: 91*; B2AR ag: 2; V-ATPase pHluor: -5; MPTP counter: 73*; rCAG binder conf: 81*; dCAG dye counter: 50*

What do the screens show for `CC(C)(C)c1ccc(-c2cn(C[C@H](Cc3ccccc3)n3c(=O)c4ccccc4n3Cc3ccno3)nn2)cc1`?
rCAG RNA binder: 11

What do the screens show for `COc1ccc(C(C)=NNc2ccc([N+](=O)[O-])cc2S(=O)(=O)Nc2ccccc2C(=O)O)c(OC)c1`?
Exocytosis inh: 0; T cell HTS: inactive; rCAG RNA binder: 77*; MPTP inh: 86*; B2AR ag: 10; V-ATPase pHluor: -1; MPTP counter: 38*; rCAG binder conf: 93*; dCAG dye counter: 78*

What do the screens show for `Nn1c(SCC(=O)N2CCOCC2)nnc1-c1cc(-c2ccc(Cl)cc2)n[nH]1`?
rCAG RNA binder: 3
